# Measurements as given in PMC6263940 (Nature chemical biology, 2018).
# Columns and labels:
# [1] = molecular target: T1, ABHD12 (Mus musculus, UniProt Q99LR1); test: ABHD12-dependent lyso-PS lipase activity of mouse brain membrane proteome; type: biochemical
# T1 sequence (Q99LR1 1-398): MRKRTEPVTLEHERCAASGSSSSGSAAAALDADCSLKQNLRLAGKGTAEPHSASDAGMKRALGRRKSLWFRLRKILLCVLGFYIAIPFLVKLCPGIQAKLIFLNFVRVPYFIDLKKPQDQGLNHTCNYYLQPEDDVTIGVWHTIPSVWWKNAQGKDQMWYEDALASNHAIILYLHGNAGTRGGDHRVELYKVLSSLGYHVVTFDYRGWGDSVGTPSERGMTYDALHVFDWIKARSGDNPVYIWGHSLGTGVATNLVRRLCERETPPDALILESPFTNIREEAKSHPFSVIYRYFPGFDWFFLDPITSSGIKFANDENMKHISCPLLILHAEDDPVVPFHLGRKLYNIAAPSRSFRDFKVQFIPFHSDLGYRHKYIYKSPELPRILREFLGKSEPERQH
# [2] = molecular target: T2, ABHD12 (Homo sapiens, UniProt Q8N2K0); test: ABPP-SILAC; type: cell-based; details: 1 μM, 4 h, THP-1 cells
# T2 sequence (Q8N2K0 1-398): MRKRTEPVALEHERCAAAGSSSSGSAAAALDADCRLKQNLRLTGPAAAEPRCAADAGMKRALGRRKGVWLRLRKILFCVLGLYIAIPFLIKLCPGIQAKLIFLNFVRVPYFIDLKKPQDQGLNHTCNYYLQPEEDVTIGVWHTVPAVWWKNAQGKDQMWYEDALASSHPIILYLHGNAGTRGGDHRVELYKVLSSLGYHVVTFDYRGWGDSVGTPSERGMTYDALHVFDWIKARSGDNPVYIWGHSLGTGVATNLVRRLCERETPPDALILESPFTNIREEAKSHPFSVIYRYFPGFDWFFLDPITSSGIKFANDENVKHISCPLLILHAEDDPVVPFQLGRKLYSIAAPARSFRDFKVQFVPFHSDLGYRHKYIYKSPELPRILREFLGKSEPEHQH
# Method in brief: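 Heavy- or light-labelled THP-1 cells (30 million) differentiated with PMA (150 ng/mL final) for 24 h, washed, then kept a further 24 h in fresh SILAC medium. Light cells treated with test compound and heavy cells with DMSO, 4 h at 37 °C. Sonicated whole-cell proteomes (2 mg/mL) labelled separately with FP-biotin 1 μM, 30 min, room temperature, then combined for quantitative MS.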
# [3] = system: serine hydrolases in THP-1 cells; test: ABPP-SILAC; type: cell-based, human; details: 1 μM, 4 h, THP-1 cells
# [4] = molecular target: T2, ABHD12; test: Gel-based competitive ABPP; type: cell-based; details: 24 h treatment, JJH350 probe
# Method in brief: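 PBMCs collected from the gradient interface, red cells lysed (5 min, room temperature) and plated in DPBS at 2.26 × 10⁵ cells/cm²; adherent monocytes attach within 1–2 h. After in situ treatment, proteome (1 mg/mL) labelled with JJH350 (2 μM final, 45 min, 37 °C), clicked and run on gel. ABHD12 band intensity is normalised to the control sample (100%).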
compound,measurement,setting,value
"FC(F)(F)Oc1ccc(Oc2ccnc(N3CCC(NC(=S)Nc4cccnc4)CC3)c2Cl)c(Cl)c1 [DO264, N-3-pyridyl-N’-(1-[3-chloro-4-{2-chloro-4-(trifluoromethoxy)phenoxy}pyridine-2-yl]piperidin-4-yl)thiourea]",IC50,[1],2.8 nM
same,ABHD12 activity blocked,[2],> 95%
same,effect on activity of other serine hydrolases,[3],without affecting the activity of other serine hydrolases
same,ABHD12 activity in primary human macrophages,[4],inhibits ABHD12 activity
